Screens deposited in PubChem BioAssay by Broad Institute.
ERAP1 inh – human ERAP1 aminopeptidase inhibitors, primary screen, biochemical, single point, plate reader; Endoplasmic reticulum aminopeptidase 1 (Homo sapiens), Q9NZ08; recombinant ERAP1, Leu-AMC fluorescence, 60 min; inhibition, % at 10.7 µM; actives 0.15% (n = 340,000);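 active = mean replicate inhibition of at least 30%, or all replicates individually reaching that 30% level; inactive = mean below 30% and not every replicate reaching it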
Ecoli rRNA inh – reduced GFP signal of wild-type E. coli, primary screen, bacterial rRNA inhibitor project, GFP/RFP fluorescence, OD600, single point; E. coli WT GFP vs humanized-ribosome RFP mutants, 24 h; hits give low values; DMSO median 0, no signal -100; GFP signal change (wild-type ribosome), % (no concentration beside the values); actives 1.6% (n = 350,000); AID 720706, 2013;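 active = significant combined selectivity score with lowered wild-type GFP, culture density cut under 30%, mutant RFP and density less affected; inactive = any of these conditions unmet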
S100A4 MyoIIA – inhibitors of S100A4-myosin IIA peptide binding, primary screen, biochemical, fluorescence polarization, TAMRA-MyoIIA peptide. Protein S100-A4 (Homo sapiens), P26447. inhibition, % at 10.7 µM. actives 0.14% (n = 360,000). AID 652163, 2013;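 active = mean inhibition of at least 70% across replicates, with every replicate also reaching that level; inconclusive = mean inhibition reaches 70% but some replicates fall short; inactive = mean inhibition below 70%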
Target sequence (P26447 whole entry, looked up): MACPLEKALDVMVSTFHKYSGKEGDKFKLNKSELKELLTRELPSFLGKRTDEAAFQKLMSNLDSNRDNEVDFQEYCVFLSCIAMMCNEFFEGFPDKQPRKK
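Assay system: human S100A4 monomer with TAMRA-labelled myosin IIA peptide / Buffer or medium: Calcium-containing HEPES buffer, pH 7.2 / Reagent: TAMRA-labelled myosin IIA heavy-chain peptide probe, 5 nM / Compound: one dose per compound / Timing: polarization read 5 min after assay mix addition, stable 5–60 min / Benchmarks: neutral control DMSO, positive control TFP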
Casp6 inh – human caspase-6 inhibitors, primary screen, biochemical, VEID-R110 fluorescence, single point, set 2. P55212. purified caspase-6, Z-VEID-R110 cleavage fluorescence. inhibition, % at 12.5 µM. actives 0.53% (n = 350,000). AID 686996, 2013;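 active = mean inhibition across replicates at least about 35%, with every replicate also reaching that limit, limit read from the data; inconclusive = only one of the two criteria met; inactive = neither criterion met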
Target sequence (P55212 24-179 limits assumed): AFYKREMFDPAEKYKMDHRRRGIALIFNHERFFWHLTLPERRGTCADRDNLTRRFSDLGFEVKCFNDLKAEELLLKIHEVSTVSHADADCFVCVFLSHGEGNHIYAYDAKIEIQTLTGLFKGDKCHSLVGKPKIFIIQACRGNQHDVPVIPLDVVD
Target sequence (P55212 194-293 limits assumed): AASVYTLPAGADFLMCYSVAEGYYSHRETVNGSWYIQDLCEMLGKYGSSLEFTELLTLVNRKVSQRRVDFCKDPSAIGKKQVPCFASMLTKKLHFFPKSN
ARNT-TACC3 inh – disruptors of ARNT/TACC3 protein interaction, primary screen, biochemical, AlphaScreen, single concentration; AlphaScreen His-ARNT PAS-B/GST-TACC3 binding, luminescence; TACC3 fragment carries E629A point mutation; inhibition, % at 9.99 µM; actives 0.66% (n = 390,000);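 active = mean inhibition of replicates at least 50% and at least half of replicates each reaching 50%; inconclusive = half or more replicates reach 50% but mean below 50%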
PGC1a acetyl inh – inhibitors of PGC1a acetylation signal, primary screen, cell-based, U2OS, AlphaScreen, inhibitor mode | AID 651687, 2012 | inhibition, % at 15.6 µM | actives 0.17% (n = 350,000) | AlphaScreen anti-acetyl-lysine; with virally co-expressed GCN5 acetyltransferase;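 active = every replicate shows inhibition of at least 40%; inconclusive = mean inhibition at least 40% but some replicate below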
Numbers stand for hits; - = inactive; ? = inconclusive; . = no result shown. Hits are enriched below; roughly 2.4% of the tested compounds scored in any of these assays.

SMILES	ERAP1 inh	Ecoli rRNA inh	S100A4 MyoIIA	Casp6 inh	ARNT-TACC3 inh	PGC1a acetyl inh
COc1ccccc1-c1ccc2n(c1=O)C[C@H]1[C@H](CO)[C@@H](C(=O)Nc3nccs3)N(CC3CC3)[C@@H]21	-	-	-	-	-	.
COc1ccc(C(=O)C(CN2CCOCC2)c2ccccc2)cc1F (stereo not drawn)	.	.	.	.	-	114
O=C(Nc1ccccc1)c1nc[nH]c1C(=O)Nc1ccccc1F	-	.	-	49	.	-
C[C@H]1CN([C@@H](C)CO)C(=O)c2cccc(NC(=O)Nc3ccc4c(c3)OCO4)c2O[C@@H]1CN(C)Cc1ccncc1	-	-	-	-	-	-
CCNC(=O)[C@@H]1[C@@H](CO)[C@@H]2Cn3c(ccc(-c4ccccc4)c3=O)[C@@H]2N1CC	-	-	78	-	-	.
O=C(c1ccncc1)N1C[C@@H]2N[C@H](C1)C2c1ccc(-c2cccnc2)cc1 (stereo partly drawn)	-	-	-	-	.	-
CCOC(=O)c1[nH]c2ccc(Br)cc2c1NC(=O)CCN1CCN(C(=O)OCC)CC1	.	.	.	.	.	-
C[C@@H]1CN([C@H](C)CO)C(=O)c2cc(NC(=O)Nc3ccc(F)cc3)ccc2O[C@H]1CN(C)C(=O)Nc1ccc2c(c1)OCO2	-	-	-	-	.	-
Cc1cccc(S(=O)(=O)N2CC[C@H]3[C@H](CO)Nc4ccc(C#Cc5ccc(F)cc5)cc4[C@H]32)c1	-	-	-	-	-	-
CCCC(O)(c1ccc(Cl)cc1)C(CN1CCOCC1)c1ccccc1 (stereo not drawn)	.	-	-	-	45.7	-
C[C@H](CO)N1C[C@H](C)[C@@H](CN(C)S(=O)(=O)c2ccc(Cl)cc2)Oc2ccc(NS(=O)(=O)c3ccc(F)cc3)cc2CC1=O	.	-	.	.	-	-
Cc1cc2oc(C(=O)N3CCN(Cc4ccccc4)CC3)c(C)c2cc1C	-	-46.3	-	-	-	.
CCCS(=O)(=O)c1c(S(=O)(=O)CCC)c2c(C)cccn2c1C(N)=O	.	.	.	.	-	.
CCOc1cccc(/C=C(/C#N)c2nc3ccccc3[nH]2)c1OCC(=O)O	-	-	-	45	-	.
O=C1CC(CC(=O)N/N=C/c2ccccc2[N+](=O)[O-])=NN1	.	.	.	.	-	-
O=C(C[C@@H]1C=C[C@H](NC(=O)Cc2ccccn2)[C@@H](CO)O1)NCCc1ccncc1	-	-	-	-	47	-
COc1cccc(-c2nc(N3CCN(C)CC3)c3ccccc3n2)c1O	-	-23	-	-	-	-
CC(C)(C)c1cc(NCCCn2ccnc2)n2ncc(-c3ccccc3)c2n1	-	-49.5	-	-	-	-
O=C(COc1ccc(S(=O)(=O)N2CCCC2)cc1)NCCC1=CCCCC1	-	-20.2	-	-	-	-
CC(C)CC#Cc1ccc([C@H]2[C@H]3CN(C(=O)c4ccc5c(c4)OCO5)CC(=O)N3[C@H]2CO)cc1	.	-	.	.	.	.
COc1ccc(CN(C)C[C@@H]2OCCCC[C@H](C)Oc3ccc(NC(=O)Nc4cccc5ccccc45)cc3C(=O)N([C@@H](C)CO)C[C@@H]2C)cc1	-	-	-	-	-	-
COc1ccc(/C=C2\C(=N)N3N=C(CC(=O)N4CCOCC4)SC3=NC2=O)cc1	-	-	-	-	-	.
CC(C)(C)c1ccc(C(=O)Nn2c(CCC(=O)O)ccc2-c2cccs2)cc1	-	-	-	39	-	-
Clc1ccc(SCc2cn3ccccc3n2)cc1	-	-27.8	-	-	-	-
CC(C)NC(=O)Nc1ccc2c(c1)C(=O)N([C@@H](C)CO)C[C@@H](C)[C@@H](CN(C)S(=O)(=O)c1ccccc1)OCCCC[C@H](C)O2	-	-	-	-	-	105
SMILES	ERAP1 inh	Ecoli rRNA inh	S100A4 MyoIIA	Casp6 inh	ARNT-TACC3 inh	PGC1a acetyl inh
CC(=NNC(=S)N1CCN(C2CCCCCC2)CC1)c1ccccn1	-	-	-	-	76.6	-
CCS(=O)(=O)c1ccc(N=Nc2ccc(O)c3ncccc23)c(OC)c1	-	-	-	.	-	-
Cc1ccc(S(=O)(=O)Cc2ccc(C(=O)NCc3cccs3)o2)cc1	.	.	.	.	-	.
CCC(=O)N(C)C[C@@H]1Oc2cc(-c3cccc(OC)c3)ccc2S(=O)(=O)N([C@@H](C)CO)C[C@H]1C	-	-	-	-	-	-
CC[C@H](C)[C@@H]1NC(=O)[C@@H](CC(C)C)NC(=O)[C@H](C(C)C)NC(=O)[C@H]2CSSC[C@H](NC1=O)C(=O)N2	-	-	-	-	.	72
C/C=C/c1ccc([C@H]2[C@H](CO)N(C(C)=O)[C@H]2CN(C)S(C)(=O)=O)cc1	.	-	.	.	-	-
O=C(NCCCn1ccnc1)/C(=C/c1ccc(F)cc1)NC(=O)c1ccccc1	-	-	-	-	62.2	.
O=C1C(=C(I)I)c2ccccc2-c2ccccc21	36	-	-	-	.	.
COc1ccc(C(=O)C(/C=N/O)=N/Nc2ccc(F)cc2)cc1	-	-26	-	-	-	-
COc1ccc(CNC(=O)N(C)C[C@@H]2OCc3ccccc3-c3c(n(C)c4ccccc34)C(=O)N([C@H](C)CO)C[C@@H]2C)cc1	-	-	-	-	-	-
CCOC(=O)c1c(C)nc(C)c(C(=O)OCC)c1-c1ccccc1	-	-41	-	-	-	-
CCCCC/C=C\C/C=C\C/C=C\CCCCC(=O)O	-	.	-	40	-	-
COc1cc2c(cc1OC)C(c1ccc3c(c1)Cc1ccccc1-3)OC(=O)C2 (stereo not drawn)	-	-22.6	-	-	.	-
CCOC(=O)c1c(C)[nH]c(C(=O)N/N=C\c2ccccc2O)c1C	-	-	-	-	-	-
Cc1cc(OCCCCOc2ccc(S(N)(=O)=O)c(C)c2)ccc1S(N)(=O)=O	-	-19	-	-	-	-
CO[C@@H]1CN(C)C(=O)c2cc(NC(=O)C3CC3)ccc2OC[C@H](C)N(C(=O)c2cnccn2)C[C@@H]1C	-	-	-	-	-	-
Nc1cc(N)cc(C(=O)c2ccccc2)c1	-	-	-	36	.	-
CC1=CC(=C2C(=O)c3ccccc3C2=O)C=C(C)O1	.	.	.	.	-	.
